Experimental data: ChEMBL document CHEMBL4699596, “Therapeutic Targeting of MMP-12 for the Treatment of Chronic Obstructive Pulmonary Disease” (J Med Chem, 2020)
Active and inactive are the calls of the source. The calls are words filed in the database; no cut-off is given here. Non-standard residues stand in square brackets, D forms with d. Residues, ends and D or L forms follow the SMILES beside them. *: point of attachment. dPhe(4-CF3) = N[C@H](Cc1ccc(C(F)(F)F)cc1)C(=O)O; dBip = N[C@H](Cc1ccc(-c2ccccc2)cc1)C(=O)O; dPhe(3-Cl) = N[C@H](Cc1cccc(Cl)c1)C(=O)O; dPhe(3-Me) = Cc1cccc(C[C@@H](N)C(=O)O)c1; dPhe(4-Cl) = N[C@H](Cc1ccc(Cl)cc1)C(=O)O; dPhe(4-Me) = Cc1ccc(C[C@@H](N)C(=O)O)cc1; dPhe(2-Me) = Cc1ccccc1C[C@@H](N)C(=O)O; dPhe(3-F) = N[C@H](Cc1cccc(F)c1)C(=O)O; dPhe(4-F) = N[C@H](Cc1ccc(F)cc1)C(=O)O; 2Nal = N[C@@H](Cc1ccc2ccccc2c1)C(=O)O; dPhe(2-F) = N[C@H](Cc1ccccc1F)C(=O)O; dIgl = N[C@@H](C(=O)O)C1Cc2ccccc2C1; d(hPhe) = N[C@H](CCc1ccccc1)C(=O)O; Bn = c1ccc(C*)cc1; NHOH = ON*

Experiments:
[1] = target: T1, Macrophage metalloelastase (Homo sapiens, UniProt P39900); assay: Inhibition of recombinant human MMP12 catalytic domain (Gly106 to Gly263 residues) expressed in Escherichia coli BL21 Codon Plus cells using 5-FAM/QXL520 FRET peptide as substrate preincubated for 15 mins followed by substrate addition and measured at 3 mins interval for 60 mins by fluorescence assay
Target sequence in this assay (P39900 whole entry, the tested form may be a part): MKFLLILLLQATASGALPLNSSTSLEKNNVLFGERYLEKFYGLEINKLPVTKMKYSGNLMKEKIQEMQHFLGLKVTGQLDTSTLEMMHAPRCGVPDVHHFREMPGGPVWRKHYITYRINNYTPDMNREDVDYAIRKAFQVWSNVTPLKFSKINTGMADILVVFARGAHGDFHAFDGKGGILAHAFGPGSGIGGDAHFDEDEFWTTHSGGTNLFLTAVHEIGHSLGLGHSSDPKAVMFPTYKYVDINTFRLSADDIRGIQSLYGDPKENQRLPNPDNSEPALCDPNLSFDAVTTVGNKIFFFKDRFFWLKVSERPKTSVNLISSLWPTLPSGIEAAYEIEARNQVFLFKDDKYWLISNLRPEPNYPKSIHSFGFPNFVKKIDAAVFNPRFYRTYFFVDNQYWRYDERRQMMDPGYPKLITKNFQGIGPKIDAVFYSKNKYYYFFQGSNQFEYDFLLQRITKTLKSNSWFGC

[2] = target: T1, Macrophage metalloelastase; assay: Binding affinity to recombinant human 15N-labelled MMP12 catalytic domain (Gly106 to Gly263 residues) expressed in Escherichia coli BL21 Codon Plus cells assessed as ratio of peak intensities of L212 and I220 in bound versus the unbound form at 10 uM by 1D-1H NMR analysis
Target sequence in this assay (P39900 106-470 limits assumed): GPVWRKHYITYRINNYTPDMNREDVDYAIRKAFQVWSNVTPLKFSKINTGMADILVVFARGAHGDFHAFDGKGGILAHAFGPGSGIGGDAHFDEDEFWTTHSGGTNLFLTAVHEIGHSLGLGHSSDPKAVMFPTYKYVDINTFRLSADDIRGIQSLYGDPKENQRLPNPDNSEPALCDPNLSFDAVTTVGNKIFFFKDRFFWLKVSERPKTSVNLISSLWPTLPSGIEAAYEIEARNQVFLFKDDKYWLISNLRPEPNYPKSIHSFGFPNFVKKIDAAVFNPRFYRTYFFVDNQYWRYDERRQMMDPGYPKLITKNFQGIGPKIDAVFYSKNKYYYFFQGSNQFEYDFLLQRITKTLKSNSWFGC

[3] = test system: Mus musculus; assay: Protection against porcine elastase-induced emphysema in ip dosed C57BL/6 mouse model assessed as effect on total BALF cellularity/influx administered once daily for 7 days measured 21 days post initial elastase instillation; format: functional, organism-based; conditions: time 19.0 day
Summary of the method: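 Same elastase and dosing scheme as line 10 (C57BL/6, intranasal 0.9 U PPE, daily i.p. for 7 days from day 2). At day 21 BAL cell pellet taken up in 200 μl PBS and counted on a hemocytometer. Cytospin differentials of 300 cells per slide. Two-way ANOVA with Tukey post-hoc.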

[4] = test system: Mus musculus; assay: Protection against porcine elastase-induced emphysema in ip dosed C57BL/6 mouse model assessed as decrease in emphysema-like pathology administered once daily for 7 days measured 21 days post initial elastase instillation by H and E staining based light microscopic analysis; format: functional, organism-based; conditions: time 19.0 day
Summary of the method: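 Male and female C57BL/6 mice, 6–8 weeks, given one intranasal dose of 0.9 U porcine pancreatic elastase in 50 μl PBS (saline controls). From day 2, daily i.p. vehicle or inhibitor for 7 days. At day 21 lungs formalin-inflated at 20 cm pressure, paraffin-embedded, H&E-stained and imaged at 10x. Mean linear intercept = line length/alveolar wall intersections. Two-way ANOVA with Tukey.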

[5] = target: Collagenase 3 (Homo sapiens) (UniProt P45452); assay: Inhibition of recombinant human 6His-tagged MMP13 catalytic domain (104 to 274 residues) expressed in Escherichia coli at 4 to 25 nM using 5-FAM/QXL520 FRET peptide as substrate preincubated for 15 mins followed by substrate addition and measured at 3 mins interval for 60 mins by fluorescence assay; conditions: dose nM 4-25, time 75.0 min
Summary of the method: (§1)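 Catalytic domains, 10 ng enzyme, preincubated with inhibitor 15 min at RT. FRET substrate (SensoLyte 520 kit) then added, fluorescence read every 3 min for 60 min. Inhibitors at 25 nM or 4 nM; percent inhibition reported.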

[6] = target: T2, Interstitial collagenase (Homo sapiens) (UniProt P03956); assay: Inhibition of recombinant human 6His-tagged MMP1 catalytic domain (106 to 261 residues) expressed in Escherichia coli at 4 to 25 nM using 5-FAM/QXL520 FRET peptide as substrate preincubated for 15 mins followed by substrate addition and measured at 3 mins interval for 60 mins by fluorescence assay; conditions: dose nM 4-25, time 75.0 min; summary of the method: as §1
T2 sequence (whole entry): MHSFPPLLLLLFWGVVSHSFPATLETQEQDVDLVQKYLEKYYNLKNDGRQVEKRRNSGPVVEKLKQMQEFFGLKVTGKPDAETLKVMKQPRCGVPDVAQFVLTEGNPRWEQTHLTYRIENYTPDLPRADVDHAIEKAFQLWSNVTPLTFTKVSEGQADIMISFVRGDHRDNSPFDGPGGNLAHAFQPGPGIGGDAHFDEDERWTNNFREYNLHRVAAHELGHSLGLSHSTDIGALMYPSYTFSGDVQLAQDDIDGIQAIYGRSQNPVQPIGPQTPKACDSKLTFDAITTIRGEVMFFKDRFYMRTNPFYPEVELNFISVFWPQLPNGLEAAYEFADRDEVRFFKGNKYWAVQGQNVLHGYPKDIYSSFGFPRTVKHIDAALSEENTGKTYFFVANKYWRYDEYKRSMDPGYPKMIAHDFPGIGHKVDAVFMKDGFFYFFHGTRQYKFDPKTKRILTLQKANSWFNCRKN

[7] = target: Matrix metalloproteinase-14 (Homo sapiens) (UniProt P50281); assay: (§2) Inhibition of recombinant human His-tagged MMP14 expressed in Escherichia coli at 4 to 25 nM using 5-FAM/QXL520 FRET peptide as substrate preincubated for 15 mins followed by substrate addition and measured at 3 mins interval for 60 mins by fluorescence assay; conditions: dose nM 4-25, time 75.0 min; summary of the method: as §1
[8] = target: Matrix metalloproteinase-9 (Homo sapiens) (UniProt P14780); assay: Inhibition of recombinant human 6His-tagged MMP9 catalytic domain (112 to 445 residues) expressed in Escherichia coli at 4 to 25 nM using 5-FAM/QXL520 FRET peptide as substrate preincubated for 15 mins followed by substrate addition and measured at 3 mins interval for 60 mins by fluorescence assay; conditions: dose nM 4-25, time 75.0 min; summary of the method: as §1
[9] = target: Stromelysin-1 (Homo sapiens) (UniProt P08254); assay: as §2, with “MMP3 catalytic domain (Pro19 to Glu271 residues)” for “MMP14”; conditions: dose nM 4-25, time 75.0 min; summary of the method: as §1
[10] = Half life in Balb/c mouse at 30 mg/kg, ip by LC-MS/MS analysis; format: ADME, organism-based; conditions: in vivo
Summary of the method: (§3)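 Single i.p. dose of 30 mg/kg to 5 Balb-C mice (22–26 g) in 10% DMSO, 40% PEG400, 10% (2-hydroxypropyl)-β-cyclodextrin in PBS. Retro-orbital blood taken at 30 min, 1, 2, 4, 8 and 24 h. Plasma drug measured by extraction and LC/MS against a calibration curve of purified agent.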

[11] = Tmax in Balb/c mouse at 30 mg/kg, ip by LC-MS/MS analysis; format: ADME, organism-based; conditions: in vivo; summary of the method: as §3
[12] = target: T1, Macrophage metalloelastase; assay: Potency index, ratio of MMP408 IC50 to test compound IC50 for inhibition of recombinant human MMP12 catalytic domain (Gly106 to Gly263 residues) expressed in Escherichia coli BL21 Codon Plus cells
Target sequence in this assay (P39900 106-470 limits assumed): as the sequence (P39900 106-470 limits assumed) above

[13] = Cmax in Balb/c mouse at 30 mg/kg, ip by LC-MS/MS analysis; format: ADME, organism-based; design: route intraperitoneal, dose 30 mg/kg; conditions: in vivo; summary of the method: as §3
[14] = Ratio of Cmax in Balb/c mouse at 30 mg/kg, ip to IC90 for inhibition of recombinant human MMP12 catalytic domain (Gly106 to Gly263 residues) expressed in Escherichia coli BL21 Codon Plus cells; format: organism-based; conditions: in vivo

Chain of Matrix metalloproteinase-9 (Homo sapiens) (P14780 whole entry, the tested form may be a part): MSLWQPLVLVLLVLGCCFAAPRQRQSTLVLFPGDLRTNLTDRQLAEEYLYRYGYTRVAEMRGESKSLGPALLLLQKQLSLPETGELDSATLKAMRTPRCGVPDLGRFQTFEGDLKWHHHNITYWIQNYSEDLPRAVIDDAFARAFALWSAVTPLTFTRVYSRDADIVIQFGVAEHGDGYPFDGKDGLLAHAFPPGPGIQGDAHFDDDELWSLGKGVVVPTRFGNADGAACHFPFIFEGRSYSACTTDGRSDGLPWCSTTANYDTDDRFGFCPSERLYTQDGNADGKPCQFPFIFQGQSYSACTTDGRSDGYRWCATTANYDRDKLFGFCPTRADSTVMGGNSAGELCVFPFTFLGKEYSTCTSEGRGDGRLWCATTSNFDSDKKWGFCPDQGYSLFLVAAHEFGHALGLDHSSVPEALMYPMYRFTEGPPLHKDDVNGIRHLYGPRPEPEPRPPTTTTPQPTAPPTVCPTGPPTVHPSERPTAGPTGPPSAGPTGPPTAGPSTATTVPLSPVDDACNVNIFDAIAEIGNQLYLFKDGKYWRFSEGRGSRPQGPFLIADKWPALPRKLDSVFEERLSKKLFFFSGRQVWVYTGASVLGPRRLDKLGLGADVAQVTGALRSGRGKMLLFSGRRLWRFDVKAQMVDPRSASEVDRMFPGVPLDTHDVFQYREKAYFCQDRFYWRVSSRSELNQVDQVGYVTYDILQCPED
Chain of Stromelysin-1 (Homo sapiens) (P08254 100-477 limits assumed): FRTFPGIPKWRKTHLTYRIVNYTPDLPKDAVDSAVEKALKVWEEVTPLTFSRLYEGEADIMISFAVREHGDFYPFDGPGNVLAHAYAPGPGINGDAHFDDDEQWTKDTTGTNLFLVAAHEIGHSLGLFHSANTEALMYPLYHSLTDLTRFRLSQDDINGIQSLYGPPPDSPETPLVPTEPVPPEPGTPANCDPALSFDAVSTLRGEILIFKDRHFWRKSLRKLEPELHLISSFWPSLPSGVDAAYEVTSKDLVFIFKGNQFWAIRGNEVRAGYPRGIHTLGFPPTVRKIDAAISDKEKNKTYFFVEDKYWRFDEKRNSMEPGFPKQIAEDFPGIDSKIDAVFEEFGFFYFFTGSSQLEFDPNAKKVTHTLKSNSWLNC

Compound	IC50 [1] [nM]	Ratio [2]	other results
CC(=O)N[C@@H](COCc1ccccc1)C(=O)N[C@H](CCc1ccccc1)C(=O)N[C@H](Cc1ccc(C)cc1)C(=O)NO (Ac-Ser(Bn)-[d(hPhe)]-[dPhe(4-Me)]-{NHOH})	20.9	> 1	–
CC(=O)N[C@@H](COCc1ccccc1)C(=O)N[C@H](CCc1ccccc1)C(=O)N[C@H](Cc1ccccc1F)C(=O)NO (Ac-Ser(Bn)-[d(hPhe)]-[dPhe(2-F)]-{NHOH})	27.8	> 1	–
CC(=O)N[C@@H](CCCc1ccccc1)C(=O)N[C@H](CCc1ccccc1)C(=O)N[C@H](Cc1ccccc1)C(=O)NO	19.5	> 1	–
CC(=O)N[C@@H](COCc1ccccc1)C(=O)N[C@H](CCc1ccccc1)C(=O)N[C@H](Cc1ccc(F)c(F)c1F)C(=O)NO	75.9	1	–
CC(=O)N[C@@H](COCc1ccccc1)C(=O)N[C@H](CCc1ccccc1)C(=O)N[C@H](Cc1ccc(F)cc1)C(=O)NO (Ac-Ser(Bn)-[d(hPhe)]-[dPhe(4-F)]-{NHOH})	42	> 1	–
CC(=O)N[C@@H](Cc1ccc2ccccc2c1)C(=O)N[C@H](CCc1ccccc1)C(=O)N[C@H](Cc1ccccc1)C(=O)NO (Ac-[2Nal]-[d(hPhe)]-[dF]-{NHOH})	138	< 1	–
COc1ccc(CCC[C@H](NC(C)=O)C(=O)N[C@H](CCc2ccccc2)C(=O)N[C@H](Cc2ccccc2)C(=O)NO)cc1	20.5	> 1	–
COC(=O)Nc1ccc2oc3cc(S(=O)(=O)N[C@@H](C(=O)O)C(C)C)ccc3c2c1	–	–	Activity [3]: inactive; Activity [4]: Active
CC(=O)N[C@@H](COCc1ccccc1)C(=O)N[C@H](CCc1ccccc1)C(=O)N[C@H](Cc1cccc(F)c1)C(=O)NO (Ac-Ser(Bn)-[d(hPhe)]-[dPhe(3-F)]-{NHOH})	30.2	> 1	–
CC(=O)N[C@@H](Cc1c[nH]c2ccccc12)C(=O)N[C@H](CCc1ccccc1)C(=O)N[C@H](Cc1ccccc1)C(=O)NO (HELM PEPTIDE1{[ac].W.[O=C([C@@H](CCc1ccccc1)N[*:1])[*:2]].[dF].[ON[*:1]]}$$$$V2.0)	34.9	1	–
CC(=O)N[C@@H](COCc1ccccc1)C(=O)N[C@H](CCc1ccccc1)C(=O)N[C@H](Cc1ccccc1)C(=O)NO (Ac-Ser(Bn)-[d(hPhe)]-[dF]-{NHOH})	26.5	> 1	inhibition [5]: inactive; inhibition [6]: inactive; inhibition [7]: inactive; inhibition [8]: inactive
CC(=O)N[C@@H](COCc1ccccc1)C(=O)N[C@H](CCc1ccccc1)C(=O)N[C@H](Cc1ccc(C(F)(F)F)cc1)C(=O)NO (Ac-Ser(Bn)-[d(hPhe)]-[dPhe(4-CF3)]-{NHOH})	57.1	1	–
CC(=O)N[C@@H](COCc1ccccc1)C(=O)N[C@H](CCc1ccccc1)C(=O)N[C@H](Cc1ccc(Cl)cc1)C(=O)NO (Ac-Ser(Bn)-[d(hPhe)]-[dPhe(4-Cl)]-{NHOH})	35.1	> 1	–
CC(=O)N[C@@H](COCc1ccccc1)C(=O)N[C@H](CCc1ccc(C(F)(F)F)cc1)C(=O)N[C@H](Cc1ccccc1)C(=O)NO	16.7	1	–
CC(=O)N[C@@H](COCc1ccccc1)C(=O)N[C@H](Cc1ccc(-c2ccccc2)cc1)C(=O)N[C@H](Cc1ccccc1)C(=O)NO (Ac-Ser(Bn)-[dBip]-[dF]-{NHOH})	–	inactive	–
CC(=O)N[C@@H](COCc1ccccc1)C(=O)N[C@H](CCc1ccccc1)C(=O)N[C@H](Cc1ccccc1C)C(=O)NO (Ac-Ser(Bn)-[d(hPhe)]-[dPhe(2-Me)]-{NHOH})	–	< 1	–
CC(=O)N[C@@H](COCc1ccccc1)C(=O)N[C@H](CCc1ccccc1)C(=O)N[C@H](Cc1ccc(OC(C)=O)cc1)C(=O)NO (Ac-Ser(Bn)-[d(hPhe)]-[dY](Ac)-{NHOH})	36.1	1	–
CNC(=O)[C@H](Cc1c[nH]c2ccccc12)NC(=O)[C@@H](CC(=O)NO)CC(C)C [ILOMASTAT]	2.4	–	inhibition [9]: Active
CC(=O)N[C@@H](COCc1ccccc1)C(=O)N[C@H](CCc1ccccc1)C(=O)N[C@H](Cc1cccc(Cl)c1)C(=O)NO (Ac-Ser(Bn)-[d(hPhe)]-[dPhe(3-Cl)]-{NHOH})	47.2	> 1	–
CC(=O)N[C@@H](COCc1ccccc1)C(=O)N[C@H](CCCc1ccccc1)C(=O)N[C@H](Cc1ccccc1)C(=O)NO	–	< 1	–
COc1ccc(CC[C@@H](NC(=O)[C@H](CCCc2ccccc2)NC(=O)CN2CCOCC2)C(=O)N[C@H](Cc2ccc(C)cc2)C(=O)NO)cc1	4.5	–	inhibition [9]: Active; half-life [10]: 300 min; Tmax [11]: 2 h; Ratio IC50 [12]: > 5; Cmax [13]: 580 nM; inhibition [5]: inactive; Activity [3]: inactive; inhibition [6]: inactive; Activity [4]: Active; Ratio [14]: > 20; inhibition [7]: inactive; inhibition [8]: inactive
COc1ccc(CC[C@@H](NC(=O)[C@H](COCc2ccccc2)NC(C)=O)C(=O)N[C@H](Cc2ccccc2)C(=O)NO)cc1	16.3	> 1	–
CC(=O)N[C@@H](COCc1ccccc1)C(=O)N[C@@H](C(=O)N[C@H](Cc1ccccc1)C(=O)NO)C1Cc2ccccc2C1 (Ac-Ser(Bn)-[dIgl]-[dF]-{NHOH})	–	inactive	–
COc1ccc(CCC[C@H](NC(=O)CN2CCOCC2)C(=O)N[C@H](CCc2ccc(OC)cc2)C(=O)N[C@H](Cc2ccc(C)cc2)C(=O)NO)cc1	4.4	–	inhibition [9]: Active; Ratio IC50 [12]: > 5; inhibition [5]: inactive; Activity [3]: inactive; inhibition [6]: inactive; Activity [4]: Active; inhibition [7]: inactive; inhibition [8]: inactive
CC(=O)N[C@@H](COCc1ccccc1)C(=O)N[C@H](CCc1ccccc1)C(=O)N[C@H](Cc1ccc(OS(=O)(=O)F)cc1)C(=O)NO	–	< 1	–
CC(=O)N[C@@H](COCc1ccccc1)C(=O)N[C@H](CCc1ccccc1)C(=O)N[C@H](Cc1cccc(C)c1)C(=O)NO (Ac-Ser(Bn)-[d(hPhe)]-[dPhe(3-Me)]-{NHOH})	35.5	> 1	–
CC(=O)N[C@@H](COCc1ccccc1)C(=O)N[C@H](CCc1ccccc1)C(=O)N[C@H](Cc1ccc(O)cc1)C(=O)NO (Ac-Ser(Bn)-[d(hPhe)]-[dY]-{NHOH})	42.1	> 1	–
